Key:
[1] = tested on: Staphylococcus aureus; experiment: Bacterial killing assay with recombinant whole IFN-β; format: cell-based; settings: 5×10^2 units/ml mIFN-β incubated at 37°C for 60 min, then bacteria 3 hours, CFU
[2] = tested on: gram-negative strains of bacteria; experiment: Killing assay with IFN-β helix 4 peptide, gram-negative bacteria; format: cell-based; settings: bacteria 1×10^5/ml, 6 μM mouse helix 4 peptide, 3 hours, 37°C, CFU (Fig. 6I)
[3] = tested on: Escherichia coli; experiment: Bacterial killing assay with recombinant whole IFN-β; format: cell-based; settings: increasing doses of IFN-β, 3 hours, CFU
[4] = tested on: S. aureus isogenic mutant lacking the dlt gene (Δdlt); experiment: Bacterial killing assay with recombinant whole IFN-β, dlt-deficient strain; format: cell-based, Staphylococcus aureus; settings: increasing concentrations of IFN-β, 3 hours, CFU
[5] = tested on: Staphylococcus epidermis; experiment: Bacterial killing assay with recombinant whole IFN-β; format: cell-based; settings: incubated with IFN-β (Fig. S1)
Summary of the method: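 Overnight cultures subcultured to mid-log (OD₆₀₀=0.4), washed in sterile PBS and renormalised to OD₆₀₀=0.4. Bacteria resuspended in assay medium and incubated with recombinant whole IFN-β or vehicle in 100 μl reactions at 37°C with shaking. Ten-fold serial dilutions plated on LB to count surviving CFU.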

mIFN-β: recombinant whole mouse IFN-β (PBL Interferon)
killing of S. aureus after pre-incubation at 37°C [1]: killing was not lost
antimicrobial activity against gram-negative bacteria [2]: significantly less effective
inhibitory or killing effect on Escherichia coli [3]: did not observe any inhibitory or killing effect
killing of Δdlt S. aureus compared to WT [4]: increased killing of Δdlt bacteria compared to WT
killing of Staphylococcus epidermis [5]: observed killing
